Source: ChEMBL document CHEMBL1153955, “Indolylarylsulfones bearing natural and unnatural amino acids. Discovery of potent inhibitors of HIV-1 non-nucleoside wild type and resistant mutant strains reverse transcriptase and coxsackie B4 virus” (J Med Chem, 2009)

Columns and labels:
Influenza B virus [1] = assay: Antiviral activity against influenza B virus in MDCK cells assessed as reduction of virus-induced cytopathicity by MTS method; format: functional, organism-based
[2] = tested on: Vesicular stomatitis virus; assay: Antiviral activity against VSV in human HeLa cells assessed as protection against virus-induced cytopathicity; format: functional, organism-based
Human respirovirus 3 = assay: Antiviral activity against Parainfluenza virus type 3 in african green monkey Vero cells assessed as protection against virus-induced cytopathicity; format: functional, organism-based; settings: Human respirovirus 3, Vero
How it was run: (§1)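 Confluent cell monolayers inoculated with 100 CCID₅₀ virus. After 1-2 h adsorption, residual virus removed and cultures incubated with varying compound concentrations. Cytopathicity scored once it reached completion in untreated infected controls. EC₅₀ = dose reducing virus-induced cytopathogenicity by 50%.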

Influenza A virus H3N2 [3] = assay: Antiviral activity against influenza H3N2 virus in MDCK cells assessed as reduction of virus-induced cytopathicity by MTS method; format: functional, organism-based
[4] = tested on: Human immunodeficiency virus 1; assay: Antiviral activity against HIV1 3B in human CEM cells assessed as protection against virus-induced cytopathicity after 4 days; format: functional, organism-based; settings: Human immunodeficiency virus 1, 3B, CCRF-CEM, 96 h
How it was run: (§2)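 CEM cells (~3 × 10⁵ cells/mL) infected with ~100 CCID₅₀ per mL of HIV-1 (IIIB) or HIV-2 (ROD), then seeded into wells containing compound dilutions. After 4 days at 37 °C, syncytium (giant cell) formation was examined microscopically. EC₅₀ = concentration protecting CEM cells from HIV cytopathicity by 50%.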

Influenza A virus [5] = assay: Antiviral activity against influenza H1N1 virus in MDCK cells assessed as reduction of virus-induced cytopathicity by visual cytopathic effect scoring method; format: functional, organism-based
Feline coronavirus = assay: Antiviral activity against Feline coronavirus in feline […] cells assessed as inhibition of virus-induced cytopathicity; format: functional, organism-based; settings: Alphacoronavirus 1
[6] = Cytotoxicity against human HeLa cells assessed as drug level causing microscopically detectable alteration of normal cell morphology after 3 days; format: cell-based
How it was run: (§3)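 Serial compound dilutions added to confluent HeLa or Vero monolayers. MCC = minimum concentration causing microscopically detectable alteration of cell morphology after 3 days of incubation.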

[7] = Cytotoxicity against MDCK cells assessed as drug level causing microscopically detectable alteration of normal cell morphology; format: cell-based, Canis lupus familiaris; settings: dog
[8] = Cytotoxicity against human HEL cells assessed as drug level causing microscopically detectable alteration of normal cell morphology after 3 days; format: cell-based
Vaccinia virus = assay: Antiviral activity against Vaccinia virus Lederle in human HEL cells assessed as protection against virus-induced cytopathicity; format: functional, organism-based; settings: Orthopoxvirus vaccinia
Human alphaherpesvirus 2 = assay: Antiviral activity against HSV2 G in human HEL cells assessed as protection against virus-induced cytopathicity; format: functional, organism-based; settings: Human alphaherpesvirus 2, strain G; how it was run: as §1
Influenza B virus [9] = assay: Antiviral activity against influenza B virus in MDCK cells assessed as reduction of virus-induced cytopathicity by visual cytopathic effect scoring method; format: functional, organism-based
Human alphaherpesvirus 1 [10] = assay: Antiviral activity against HSV1 KOS in human HEL cells assessed as protection against virus-induced cytopathicity; format: functional, organism-based; settings: Human alphaherpesvirus 1, KOS
[11] = Cytotoxicity against feline CRFK cells by MTS assay; format: cell-based, Felis catus; settings: cat
Influenza A virus H3N2 [12] = assay: Antiviral activity against influenza H3N2 virus in MDCK cells assessed as reduction of virus-induced cytopathicity by visual cytopathic effect scoring method; format: functional, organism-based
L1210 = assay: Antiproliferative activity against mouse L1210 cells after 2 days; format: cell-based; settings: L1210, 48 h
How it was run: (§4)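 Cells seeded at 5 × 10⁴ to 7.5 × 10⁴ cells/200 µL with or without serial compound dilutions; incubated at 37 °C for 2 days (L1210) or 3 days (Molt4/C8, CEM). Cell numbers counted with a Coulter counter. CC₅₀ = concentration reducing proliferation by 50% versus untreated controls, read from plots of cell number (% of control) against concentration. Means of at least two independent experiments.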

[13] = Antiproliferative activity against human Molt4/C8 cells after 3 days; format: cell-based; settings: MOLT-4, 72 h; how it was run: as §4
[14] = molecular target: Human immunodeficiency virus type 1 reverse transcriptase (Human immunodeficiency virus 1, UniProt Q72547, Y181I); assay: Inhibition of HIV1 reverse transcriptase p66/p51 Y181I mutant; settings: read-out: IC50
How it was run: (§5)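 Substrate was 0.5 µg poly(rA)/oligo(dT) 10:1 (0.3 µM 3′-OH ends) with 10 µM [³H]dTTP, at 37 °C. Acid-precipitable radioactivity was counted on GF/C filters after TCA washes.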

[15] = molecular target: Human immunodeficiency virus type 1 reverse transcriptase (Human immunodeficiency virus 1, UniProt Q72547, L100I); assay: Inhibition of HIV1 reverse transcriptase p66/p51 L100I mutant; settings: read-out: IC50; how it was run: as §5
Influenza A virus [16] = assay: Antiviral activity against influenza H1N1 virus in MDCK cells assessed as reduction of virus-induced cytopathicity by MTS method; format: functional, organism-based; settings: Influenza A virus, H1N1, MDCK
Coxsackievirus B4 [17] = assay: Antiviral activity against Coxsackievirus B4 in african green monkey Vero cells assessed as protection against virus-induced cytopathicity; format: functional, organism-based; settings: Enterovirus B; how it was run: as §1
Sindbis virus = assay: Antiviral activity against Sindbis virus in african green monkey Vero cells assessed as protection against virus-induced cytopathicity; format: functional, organism-based; how it was run: as §1
[18] = Cytotoxicity against MDCK cells by MTS assay; format: cell-based, Canis lupus familiaris; settings: dog
[19] = molecular target: Human immunodeficiency virus type 1 reverse transcriptase (Human immunodeficiency virus 1, UniProt Q72547); assay: Inhibition of HIV1 reverse transcriptase p66/p51; settings: read-out: IC50
[20] = tested on: Respiratory syncytial virus; assay: Antiviral activity against RSV Long in human HeLa cells assessed as protection against virus-induced cytopathicity; format: functional, organism-based; how it was run: as §1
[21] = molecular target: Human immunodeficiency virus type 1 reverse transcriptase (Human immunodeficiency virus 1, UniProt Q72547, K103N); assay: Inhibition of HIV1 reverse transcriptase p66/p51 K103N mutant; settings: read-out: IC50; how it was run: as §5
[22] = tested on: Mammalian orthoreovirus 1; assay: Antiviral activity against Reovirus 1 in african green monkey Vero cells assessed as protection against virus-induced cytopathicity; format: functional, organism-based; settings: Mammalian orthoreovirus 1, Vero; how it was run: as §1
Human alphaherpesvirus 1 [23] = assay: Antiviral activity against thymidine kinase deficient and acyclovir resistant HSV1 KOS in human HEL cells assessed as protection against virus-induced cytopathicity; format: functional, organism-based; settings: Human alphaherpesvirus 1, KOS
CCRF-CEM = assay: Antiproliferative activity against human CEM cells after 3 days; format: cell-based; settings: 72 h; how it was run: as §4
[24] = tested on: Vesicular stomatitis virus; assay: Antiviral activity against VSV in human HEL cells assessed as protection against virus-induced cytopathicity; format: functional, organism-based
[25] = Cytotoxicity against african green monkey Vero cells assessed as drug level causing microscopically detectable alteration of normal cell morphology after 3 days; format: cell-based; settings: chlorocebus sabaeus; how it was run: as §3
Coxsackievirus B4 [26] = assay: Antiviral activity against Coxsackievirus B4 in human HeLa cells assessed as protection against virus-induced cytopathicity; format: functional, organism-based; settings: Enterovirus B; how it was run: as §1
Punta Toro virus = assay: Antiviral activity against Punta Toro virus in african green monkey Vero cells assessed as protection against virus-induced cytopathicity; format: functional, organism-based; how it was run: as §1
[27] = tested on: Human immunodeficiency virus 2; assay: Antiviral activity against HIV2 ROD in human CEM cells assessed as protection against virus-induced cytopathicity after 4 days; format: functional, organism-based; settings: Human immunodeficiency virus 2, ROD, CCRF-CEM, 96 h; how it was run: as §2
Felid alphaherpesvirus 1 = assay: Antiviral activity against Feline herpesvirus in feline […] cells assessed as inhibition of virus-induced cytopathicity; format: functional, organism-based

Structure (SMILES)	EC50 (Influenza B virus [1]) [µM]	EC50 [2] [µM]	EC50 (Human respirovirus 3) [µM]	EC50 (Influenza A virus H3N2 [3]) [µM]	EC50 [4] [µM]	EC50 (Influenza A virus [5]) [µM]	EC50 (Feline coronavirus) [µM]	MCC at 72 h [6] [µM]	MCC [7] [µM]	MCC at 72 h [8] [µM]	EC50 (Vaccinia virus) [µM]	EC50 (Human alphaherpesvirus 2) [µM]	EC50 (Influenza B virus [9]) [µM]	EC50 (Human alphaherpesvirus 1 [10]) [µM]	CC50 [11] [µM]	EC50 (Influenza A virus H3N2 [12]) [µM]	IC50 (L1210) [µM]	IC50 [13] [µM]	IC50 [14] [µM]	IC50 [15] [µM]	further results
Cc1cc(C)cc(S(=O)(=O)c2c(C(=O)NC(C)CS(N)(=O)=O)[nH]c3ccc([N+](=O)[O-])cc23)c1 (configuration not stated)	> 4	≥ 20	> 20	> 4	0.0042	> 4	> 20	≥ 20	20	≥ 20	> 20	> 20	> 4	> 20	47.6	> 4	20	11	26.2	0.364	EC50 (Influenza A virus [16]): > 4 µM; EC50 (Coxsackievirus B4 [17]): ≥ 20 µM; EC50 (Sindbis virus): > 20 µM; CC50 [18]: 9.8 µM; IC50 [19]: 0.028 µM; EC50 [20]: > 20 µM; IC50 [21]: 3.28 µM; EC50 [22]: > 20 µM; EC50 (Human alphaherpesvirus 1 [23]): > 20 µM; IC50 (CCRF-CEM): 15 µM; EC50 [24]: > 20 µM; MCC at 72 h [25]: ≥ 20 µM; EC50 (Coxsackievirus B4 [26]): ≥ 20 µM; EC50 (Punta Toro virus): > 20 µM; EC50 [27]: > 10 µM; EC50 (Felid alphaherpesvirus 1): > 20 µM
Cc1cc(C)cc(S(=O)(=O)c2c(C(=O)NCCS(N)(=O)=O)[nH]c3ccc([N+](=O)[O-])cc23)c1	> 4	≥ 100	> 20	> 4	0.0027	> 4	> 100	≥ 100	20	20	> 4	> 4	> 4	> 4	> 100	> 4	408	244	> 40	0.388	EC50 (Influenza A virus [16]): > 4 µM; EC50 (Coxsackievirus B4 [17]): > 20 µM; EC50 (Sindbis virus): > 20 µM; CC50 [18]: 32.7 µM; IC50 [19]: 0.061 µM; EC50 [20]: 20 µM; IC50 [21]: 0.787 µM; EC50 [22]: > 20 µM; EC50 (Human alphaherpesvirus 1 [23]): > 4 µM; IC50 (CCRF-CEM): 200 µM; EC50 [24]: > 4 µM; MCC at 72 h [25]: 100 µM; EC50 (Coxsackievirus B4 [26]): ≥ 20 µM; EC50 (Punta Toro virus): > 20 µM; EC50 [27]: > 10 µM; EC50 (Felid alphaherpesvirus 1): > 100 µM
